Results from ChEMBL document CHEMBL2375246, “In silico identification of poly(ADP-ribose)polymerase-1 inhibitors and their chemosensitizing effects against cisplatin-resistant human gastric cancer cells” (Bioorg Med Chem Lett, 2013).
Active and inactive are the calls of the source. The rule behind the calls is not given here.

What was measured:
[1] = target: Poly [ADP-ribose] polymerase 1 (Homo sapiens, UniProt P09874); test: Inhibition of PARP1 (unknown origin) after 15 mins by fluorometric analysis
[2] = Cytotoxicity against human YCC-3/D cells after 36 hrs by MTS assay; format: cell-based
Outline: (§1)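 Cells (YCC-3 parent, or YCC-3/D cisplatin-resistant line kept at 2.5 µg/mL cisplatin) seeded at 5000 cells/well, incubated overnight at 37 °C/5% CO2, then exposed to compound for 36 h. Medium replaced with MTS-containing medium for 2 h at 37 °C, absorbance read at 490 nm. Triplicate; IC50 taken from plot of % growth inhibition vs concentration.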

YCC-3/D [3] = test: Potentiation of cisplatin-induced cytotoxicity against human YCC-3/D cells assessed as reduction in cisplatin IC50 at 50 uM co-treated with cisplatin after 36 hrs by MTS assay; format: functional, cell-based
YCC-3/D [4] = test: Potentiation of cisplatin-induced cytotoxicity against human YCC-3/D cells assessed as reduction in cisplatin IC50 at 50 uM incubated for 8 hrs prior to cisplatin-addition measured after 36 hrs by MTS assay; format: functional, cell-based
Outline: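 Pretreatment format: cells seeded at 2500 cells/well, incubated overnight at 37 °C/5% CO2, exposed to PARP-1 inhibitor at 50 µM for 8 h. Inhibitor medium removed, cisplatin added over a concentration series for 36 h. MTS added for 2 h at 37 °C, absorbance read at 490 nm. Triplicate; cisplatin IC50 from % growth inhibition vs cisplatin concentration.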

YCC-3 = test: Potentiation of cisplatin-induced cytotoxicity against human YCC-3 cells assessed as reduction in cisplatin IC50 at 50 uM incubated for 8 hrs prior to cisplatin-addition measured after 36 hrs by MTS assay; format: functional, cell-based
[5] = Cytotoxicity against human YCC-3 cells after 36 hrs by MTS assay; format: cell-based; details: YCC-3, 36 h; outline: as §1

Chain of Poly [ADP-ribose] polymerase 1 (P09874 whole entry): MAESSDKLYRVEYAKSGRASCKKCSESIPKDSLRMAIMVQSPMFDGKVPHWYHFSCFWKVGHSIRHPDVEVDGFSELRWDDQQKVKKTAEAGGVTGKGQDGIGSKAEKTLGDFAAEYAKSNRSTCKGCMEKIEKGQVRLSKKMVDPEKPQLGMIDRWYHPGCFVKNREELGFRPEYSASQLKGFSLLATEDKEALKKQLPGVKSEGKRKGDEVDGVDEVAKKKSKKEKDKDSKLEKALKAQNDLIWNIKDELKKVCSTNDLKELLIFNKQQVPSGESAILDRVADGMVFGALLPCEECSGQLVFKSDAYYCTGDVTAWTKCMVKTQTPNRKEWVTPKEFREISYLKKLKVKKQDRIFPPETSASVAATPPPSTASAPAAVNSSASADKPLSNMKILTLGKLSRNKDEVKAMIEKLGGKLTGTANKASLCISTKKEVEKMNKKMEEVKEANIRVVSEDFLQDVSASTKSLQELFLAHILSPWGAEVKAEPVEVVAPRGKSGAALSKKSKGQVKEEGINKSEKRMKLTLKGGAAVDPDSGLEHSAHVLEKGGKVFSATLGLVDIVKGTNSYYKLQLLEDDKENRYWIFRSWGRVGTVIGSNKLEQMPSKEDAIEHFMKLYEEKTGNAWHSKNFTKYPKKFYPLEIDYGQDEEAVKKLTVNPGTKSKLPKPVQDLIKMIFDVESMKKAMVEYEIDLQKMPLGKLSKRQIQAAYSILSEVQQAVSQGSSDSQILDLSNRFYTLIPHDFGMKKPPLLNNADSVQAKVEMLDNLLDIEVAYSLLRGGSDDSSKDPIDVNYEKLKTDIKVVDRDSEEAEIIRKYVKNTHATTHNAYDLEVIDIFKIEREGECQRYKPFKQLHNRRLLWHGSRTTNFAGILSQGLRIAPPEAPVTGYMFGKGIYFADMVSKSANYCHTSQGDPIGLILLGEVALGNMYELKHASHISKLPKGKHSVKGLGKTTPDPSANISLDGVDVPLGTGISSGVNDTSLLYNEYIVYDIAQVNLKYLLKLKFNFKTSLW

## O=c1[nH]c(CCCN2CC=C(c3ccc(F)cc3)CC2)nc2ccccc12
[1]
  IC50: 304 nM

## O=c1[nH]c(CCCN2CCC(c3ccc(Cl)cc3)CC2)nc2ccccc12
[1]
  IC50: 388 nM

## COc1ccccc1N1CCN(CCCc2nc3ccccc3c(=O)[nH]2)CC1
[1]
  IC50: 189 nM

## O=c1[nH]c(CCCN2CCC(c3ccccc3)CC2)nc2ccccc12
[2]
  IC50: 96300 nM
YCC-3/D [3]
  Activity: inactive
YCC-3/D [4]
  Activity: Active
[1]
  IC50: 79 nM
YCC-3
  Activity: inactive
[5]
  IC50: 126000 nM

## O=c1[nH]c(CCCN2CCN(c3ccc(F)cc3)CC2)nc2ccccc12
[2]
  IC50: > 200000 nM
YCC-3/D [3]
  Activity: inactive
YCC-3/D [4]
  Activity: Active
[1]
  IC50: 77 nM
YCC-3
  Activity: inactive
[5]
  IC50: > 200000 nM

## O=c1[nH]c(CCCN2CCN(c3cccc(Cl)c3)CC2)nc2ccccc12
[1]
  IC50: 1010 nM

## CCCCc1nc2ccccc2c(=O)[nH]1
[1]
  IC50: 8890 nM
